Measurements published in ChEMBL document CHEMBL3271935, “Synthesis and biological activity of some broad-spectrum N-acylphenyglycine cephalosporins” (1977).
In brackets after ≈: the same amount, converted by molar mass.

What was measured:
[1] = test system: Pseudomonas aeruginosa; assay: Antibacterial activity against Pseudomonas aeruginosa HH 63 assessed as growth inhibition by two-fold agar dilution method; format: functional
Summary of the method: (§1)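 MIC (μg/mL) by twofold agar dilution on Trypticase soy agar buffered to pH 6.0.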

[2] = test system: Pseudomonas aeruginosa; assay: Antibacterial activity against Pseudomonas aeruginosa 1504 assessed as growth inhibition; format: functional
Summary of the method: (§2)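 Broth MIC by the standard microtiter technique in unbuffered Mueller-Hinton broth.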

[3] = test system: Klebsiella aerogenes; assay: Antibacterial activity against Enterobacter aerogenes ATCC 13048 assessed as growth inhibition by two-fold agar dilution method; format: functional; summary of the method: as §1
[4] = test system: Staphylococcus aureus; assay: Antibacterial activity against penicillin G resistant Staphylococcus aureus HH 127 assessed as growth inhibition by two-fold agar dilution method; format: functional
Summary of the method: (§3)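 Twofold agar dilution on Trypticase soy agar buffered to pH 6.0. MIC reported in μg/mL.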

[5] = test system: Pseudomonas aeruginosa; assay: Antibacterial activity against Pseudomonas aeruginosa 219 assessed as growth inhibition; format: functional; summary of the method: as §2
[6] = test system: Escherichia coli; assay: Antibacterial activity against Escherichia coli 12140 infected in sc dosed mouse administered at 1 to 5 hrs measured for 3 days; format: functional; conditions: Escherichia coli, 12140, sc; read-out: PD50
Summary of the method: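 Mice infected intraperitoneally with about 2×10^3 organisms per mouse of E. coli 12140 culture diluted in 5% hog gastric mucin, giving uniformly lethal infection. Fourfold dilutions given subcutaneously in equally divided portions at 1 and 5 h postinfection, five groups per compound. Survivors observed 3 days. PD50 is total dose (mg/kg) protecting 50%, calculated by Litchfield–Wilcoxon method.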

[7] = test system: Salmonella paratyphi; assay: Antibacterial activity against Salmonella paratyphi ATCC 12176 assessed as growth inhibition by two-fold agar dilution method; format: functional, Salmonella enterica subsp. enterica serovar Paratyphi A; conditions: Salmonella enterica; summary of the method: as §3
[8] = test system: Morganella morganii; assay: Antibacterial activity against indole positive Proteus morganii 179 assessed as growth inhibition by two-fold agar dilution method; format: functional; summary of the method: as §1
[9] = test system: Pseudomonas aeruginosa; assay: Antibacterial activity against Pseudomonas aeruginosa 1062 assessed as growth inhibition; format: functional; summary of the method: as §2
[10] = test system: Pseudomonas aeruginosa; assay: Antibacterial activity against Pseudomonas aeruginosa 1042 assessed as growth inhibition; format: functional; summary of the method: as §2
[11] = test system: Escherichia coli; assay: Antibacterial activity against Escherichia coli 12140 assessed as growth inhibition by two-fold agar dilution method; format: functional; summary of the method: as §1
[12] = test system: Pseudomonas aeruginosa; assay: Antibacterial activity against Pseudomonas aeruginosa 647 assessed as growth inhibition; format: functional; summary of the method: as §2
[13] = test system: Pseudomonas aeruginosa; assay: Antibacterial activity against Pseudomonas aeruginosa 864 assessed as growth inhibition; format: functional; summary of the method: as §2
[14] = test system: Klebsiella pneumoniae; assay: Antibacterial activity against Klebsiella pneumoniae 4200 assessed as growth inhibition by two-fold agar dilution method; format: functional; summary of the method: as §1
[15] = test system: Pseudomonas aeruginosa; assay: Antibacterial activity against Pseudomonas aeruginosa 1063 assessed as growth inhibition; format: functional; summary of the method: as §2
[16] = test system: Pseudomonas aeruginosa; assay: Antibacterial activity against Pseudomonas aeruginosa 1106 assessed as growth inhibition; format: functional; summary of the method: as §2

SMILES | MIC [1] [µg/mL] | MIC [2] [µg/mL] | MIC [3] [µg/mL] | MIC [4] [µg/mL] | MIC [5] [µg/mL] | ED50 [6] [mg/kg] | MIC [7] [µg/mL] | MIC [8] [µg/mL] | MIC [9] [µg/mL] | MIC [10] [µg/mL] | MIC [11] [µg/mL] | MIC [12] [µg/mL] | MIC [13] [µg/mL] | MIC [14] [µg/mL] | MIC [15] [µg/mL] | MIC [16] [µg/mL]
Cn1nnnc1SCC1=C(C(=O)[O-])N2C(=O)[C@@H](NC(=O)C(NC(=O)CCCC(=O)[O-])c3ccccc3)[C@H]2SC1.[Na+].[Na+] (some centres undefined) | > 200 | > 500 | 25 | 3.1 | > 500 | 100 | 6.3 | 12.5 | > 500 | > 500 | 12.5 | > 500 | > 500 | 6.3 | > 500 | > 500
Cn1nnnc1SCC1=C(C(=O)[O-])N2C(=O)[C@@H](NC(=O)C(NC(=O)C3CCC(C(=O)[O-])O3)c3ccccc3)[C@H]2SC1.[Na+].[Na+] (mixture of isomers) | 100 | 63 | 3.1 | 3.1 | 125 | 25 | 3.1 | 1.6 | 125 | 125 | 3.1 | 125 | 500 | 1.6 | 250 | 500
Cn1nnnc1SCC1=C(C(=O)[O-])N2C(=O)[C@@H](NC(=O)C(NC(=O)C3CO3)c3ccccc3)[C@H]2SC1.[Na+] (mixture of isomers) | 200 | 500 | 12.5 | 1.6 | > 500 | 45 | 6.3 | 3.1 | > 500 | > 500 | 12.5 | > 500 | > 500 | 6.3 | > 500 | > 500
Cn1nnnc1SCC1=C(C(=O)[O-])N2C(=O)[C@@H](NC(=O)C(NC(=O)[C@@H]3O[C@@H]3C(=O)[O-])c3ccccc3)[C@H]2SC1.[Na+].[Na+] (mixture of isomers) | 200 | 500 | 12.5 | 12.5 | 500 | 35 | 6.3 | 3.1 | > 500 | > 500 | 6.3 | > 500 | 500 | 3.1 | > 500 | > 500
CC1(C)S[C@@H]2[C@H](NC(=O)C(C(=O)O)c3ccccc3)C(=O)N2[C@H]1C(=O)O (some centres undefined) [CARBENICILLIN] | 50 (≈ 132 µM) | 63 (≈ 166 µM) | 12.5 (≈ 33 µM) | 3.1 (≈ 8.19 µM) | 63 (≈ 166 µM) | 25 | 6.3 (≈ 16.6 µM) | 0.8 (≈ 2.11 µM) | 63 (≈ 166 µM) | 63 (≈ 166 µM) | 6.3 (≈ 16.6 µM) | 63 (≈ 166 µM) | 500 (≈ 1320 µM) | 6.3 (≈ 16.6 µM) | 63 (≈ 166 µM) | 125 (≈ 330 µM)
Cn1nnnc1SCC1=C(C(=O)[O-])N2C(=O)[C@@H](NC(=O)C(NC(=O)COCC(=O)[O-])c3ccccc3)[C@H]2SC1.[Na+].[Na+] (some centres undefined) | 200 | 125 | 3.1 | 3.1 | 125 | 8.7 | 1.6 | 0.4 | 250 | 250 | 1.6 | 125 | 500 | 0.8 | 500 | 500
CC(=O)OCC1=C(C(=O)[O-])N2C(=O)[C@@H](NC(=O)C(NC(=O)CCCC(=O)[O-])c3ccccc3)[C@H]2SC1.[Na+].[Na+] (some centres undefined) | > 200 |  | 100 | 6.3 |  | 100 | 25 | > 200 |  |  | 50 |  |  | 25 |  | 
